In ChEMBL document CHEMBL2202955, “Identification of Potent, Selective, Cell-Active Inhibitors of the Histone Lysine Methyltransferase EZH2” (ACS Med Chem Lett, 2012):
Active and inactive are the calls of the source. The calls are words filed in the database; no cut-off is given here.

Tests used:
[1] = target: Histone-lysine N-methyltransferase 2D (Homo sapiens, UniProt O14686); experiment: Inhibition of MLL2 using core histone as substrate preincubated for 10 mins followed by addition of [3H]SAM and incubated for 60 mins
Summary of the method: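 Panel of methyltransferases tested for selectivity. […] Values are the mean of at least two independent replicates.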

[2] = target: T1, Histone-lysine N-methyltransferase EZH2 (Homo sapiens, UniProt Q15910); experiment: Inhibition of EZH2-mediated proliferation of human DU145 cells after 6 days by chemiluminescence analysis; format: cell-based; details: DU-145
T1 sequence (Q15910 whole entry, looked up): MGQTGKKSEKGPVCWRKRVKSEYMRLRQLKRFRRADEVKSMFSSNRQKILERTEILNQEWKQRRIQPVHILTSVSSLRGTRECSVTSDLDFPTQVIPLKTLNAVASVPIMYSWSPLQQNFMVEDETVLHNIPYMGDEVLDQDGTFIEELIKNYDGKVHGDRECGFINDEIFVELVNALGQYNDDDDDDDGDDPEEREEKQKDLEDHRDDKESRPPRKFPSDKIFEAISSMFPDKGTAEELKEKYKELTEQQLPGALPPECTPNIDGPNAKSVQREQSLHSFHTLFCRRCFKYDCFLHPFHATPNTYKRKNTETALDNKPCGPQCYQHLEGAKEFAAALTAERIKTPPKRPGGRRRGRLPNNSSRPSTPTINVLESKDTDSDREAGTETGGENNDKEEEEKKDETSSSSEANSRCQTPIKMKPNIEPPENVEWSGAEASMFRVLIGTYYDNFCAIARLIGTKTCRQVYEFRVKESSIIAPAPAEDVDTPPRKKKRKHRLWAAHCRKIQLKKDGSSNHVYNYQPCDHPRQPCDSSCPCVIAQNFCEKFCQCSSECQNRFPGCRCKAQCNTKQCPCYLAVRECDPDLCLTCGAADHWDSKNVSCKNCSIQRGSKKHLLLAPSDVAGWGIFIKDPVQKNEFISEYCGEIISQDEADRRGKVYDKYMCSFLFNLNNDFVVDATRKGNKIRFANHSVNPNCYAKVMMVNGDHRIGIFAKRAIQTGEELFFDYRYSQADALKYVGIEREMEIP

[3] = target: T1, Histone-lysine N-methyltransferase EZH2; experiment: Inhibition of EZH2-mediated proliferation of human ZR-75-1 cells after 6 days by chemiluminescence analysis; format: cell-based
[4] = target: T1, Histone-lysine N-methyltransferase EZH2; experiment: Inhibition of EZH2-mediated proliferation of human SKBR3 cells after 6 days by chemiluminescence analysis; format: cell-based; details: SK-BR-3
[5] = target: T1, Histone-lysine N-methyltransferase EZH2; experiment: Inhibition of EZH2-mediated proliferation of human […] cells after 6 days by chemiluminescence analysis; format: cell-based

IC50 [1] [µM]	inhibition [2]	inhibition [3]	inhibition [4]	inhibition [5]	SMILES
> 100	–	–	–	–	CCCc1cc(C)[nH]c(=O)c1CNC(=O)c1cc(-c2ccnc(N3CCN(C)CC3)c2)cc2c1cnn2C(C)C
–	Active	Active	Active	Active	Cc1cc(C)c(CNC(=O)c2cc(-c3ccc(N4CCN(C)CC4)nc3)cc3c2cnn3C(C)C)c(=O)[nH]1
